# Bioassay records as filed in PubChem BioAssay.
# Rows were chosen to be rich in hits. Some 1.9% of all compounds tested hit in one or more screens of this group.
# M5 PAM – CHRM5 positive allosteric modulation; CHO-K1 hM5, Fluo-8 calcium, ACh EC20 PAM; 0% = ACh EC20, 100% = ACh EC100; 0.3% of 360,000 active; P08912; activation, % at 3 µM;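 active means activation above the run cutoff, the mean activation of all test compounds plus 3 SD, cut at about 18% in these data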
# Target sequence (P08912 whole entry, looked up): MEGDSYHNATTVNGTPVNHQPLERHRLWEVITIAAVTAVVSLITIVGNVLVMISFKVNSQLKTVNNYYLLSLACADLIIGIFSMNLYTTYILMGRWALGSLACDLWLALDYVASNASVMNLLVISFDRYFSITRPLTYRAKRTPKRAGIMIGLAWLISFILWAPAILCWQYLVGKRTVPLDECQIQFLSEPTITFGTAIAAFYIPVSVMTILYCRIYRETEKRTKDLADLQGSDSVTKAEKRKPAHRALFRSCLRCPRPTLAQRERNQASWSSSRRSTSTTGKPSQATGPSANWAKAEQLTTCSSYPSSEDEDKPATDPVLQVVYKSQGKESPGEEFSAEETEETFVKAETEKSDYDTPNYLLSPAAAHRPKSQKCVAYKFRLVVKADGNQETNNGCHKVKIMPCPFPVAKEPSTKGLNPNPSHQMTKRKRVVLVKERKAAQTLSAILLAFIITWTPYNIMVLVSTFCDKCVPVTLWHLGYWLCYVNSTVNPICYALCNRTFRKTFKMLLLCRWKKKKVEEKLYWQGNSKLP
#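 Test system: CHO-K1 hM5 cells / Doses: single-point, 3 µM nominal / Times: Post-acetylcholine fluorescence recording 140 s / Technique: Fluo-8 calcium fluorescence / Measure: Max/basal fluorescence ratio as % of EC20–EC100 ACh window / Benchmarks: low control EC20 acetylcholine (0%), high control EC100 acetylcholine (100%) / Replicates: one well per compound, no replicates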
# CHRM4 antagonist – antagonists of human muscarinic M4 receptor (CHRM4) | P08173 | CHO-hM4 cells, ACh EC80, Fluo-8 calcium fluorescence | inhibition, % at 3 µM | 0.73% of 360,000 active | AID 624125;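 active means inhibition above its plate's cutoff, the mean inhibition of sample wells plus 3 SD, cut at about 27% in these data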;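 further: 0% = acetylcholine EC80 with DMSO and 100% = DMSO without agonist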
# CHRM4 PAM – CHRM4 positive allosteric modulation; P08173; CHO-K1 hM4/Gqi5, Fluo-8 calcium fluorescence, ACh EC20; 0% = ACh EC20, 100% = maximal ACh; activation, % at 3 µM; 0.4% of 360,000 active; AID 624126;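 active means activation above its plate's cutoff, the mean activation of sample wells plus 3 SD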
# CHRM4 agonist – agonists of human muscarinic M4 receptor (CHRM4). P08173. CHO-K1 hM4/Gqi5, Fluo-8 calcium fluorescence; vehicle 0%, full acetylcholine response 100%. 0.14% of 360,000 active. activation, % at 3 µM;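 active means activation above the run mean over all test wells plus 3 SD, cut at about 32% in these data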;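 further: peak over basal fluorescence ratio per well then scaled between controls; 0% = DMSO wells and 100% = acetylcholine at EC100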
# M5 ag – agonists of human muscarinic M5 receptor (CHRM5). 0.19% of 360,000 active. activation, % at 3 µM. P08912. AID 624037. CHO-K1 hM5 cells, Fluo-8 calcium fluorescence; 0% DMSO wells, 100% maximal acetylcholine response;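 active means activation above the run's mean over test compounds plus 3 SD, cut at about 23% in these data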;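 further: signal is peak over basal fluorescence ratio across the kinetic read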
# CHRM5 antagonist – antagonists of human muscarinic M5 receptor (CHRM5). P08912. CHO-hM5 cells, Fluo-8 calcium fluorescence, ACh EC80. inhibition, % at 3 µM. 0.59% of 360,000 active;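 active means inhibition above a per-plate cutoff, the mean of that plate's test compounds plus 3 SD, cut at about 27% in these data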;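 further: 0% = acetylcholine EC80 with DMSO and 100% = DMSO without agonist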
# Starred values were filed as active, the others as inactive.
SMILES,M5 PAM,CHRM4 antagonist,CHRM4 PAM,CHRM4 agonist,M5 ag,CHRM5 antagonist
S=C1NCCN1CC1CCN(CCC23CC4CC(CC(C4)C2)C3)CC1,-15.9,57.9*,-15.0,2.7,-3.0,10.9
CC(=O)c1ccc(NC(=S)NC(NC(=O)c2ccco2)C(Cl)(Cl)Cl)cc1 (stereo not drawn),-10.6,-12.3,3.3,11.7,27.1*,4.4
O=C(Nc1ccc2c(c1)OCCO2)Nc1ccc2c(c1)OCO2,-8.5,-4.2,-3.2,3.9,-0.6,2.5
CSc1ccc(CN(C)C(=O)CNC(=O)c2sc3ccccc3c2Cl)cc1,-0.4,-8.8,6.3,1.9,-3.4,5.1
COC(=O)c1ccc(-c2nc(O)c3cnccn23)cc1,-1.0,-3.3,2.8,34.4*,-4.4,8.3
CC1CN(S(=O)(=O)c2cccs2)CC(C)O1 (stereo not drawn),0.6,-0.2,0.2,0.5,3.2,-6.3
O=c1[nH]c2ccccc2nc1/C=C(\O)c1cccs1,-16.0,6.4,-6.6,11.6,31.4*,14.1
CCC(=O)N(CC)c1nc(-c2ccc(OC)cc2)cs1,-6.8,9.3,-22.3,59.4*,4.4,8.0
COc1cccc(OCC(=O)Nc2ccncc2)c1,-6.0,-3.3,-3.0,6.8,2.7,15.6
COc1cc2c(cc1OC)[C@@H](NC(=O)c1ccc(C(F)(F)F)cc1)[C@H](OCc1ccccc1)C2,-1.3,-9.8,5.5,0.6,-1.2,1.3
O=C(NC1CCCC1)C(c1ccccc1)n1c(-c2cccc3ccccc23)nc2ccccc21 (stereo not drawn),-18.0,73.8*,-15.0,-1.0,-4.3,-0.9
CCC1(c2ccc(F)cc2)NC(=O)N(CC(=O)Nc2ccccc2Cl)C1=O (stereo not drawn),-9.8,6.7,-3.6,18.0,33.0*,-8.8
CC(=O)Nc1ccc(CN2CCN(C3CCCCC3)C(CCO)C2)cc1 (stereo not drawn),-4.5,14.9,-34.7,-0.1,-14.1,6.8
Cc1ccc(S(=O)(=O)N2CCOCC2)cc1NC(=O)COC(=O)C1CCC1,0.6,-8.9,2.5,2.1,-0.2,-1.4
CN1C(=O)/C(=C/c2ccccc2OCc2cccc(F)c2)N(C)C1=S,-18.2,64.8*,-23.5,-1.3,-5.3,44.9*
Cn1c(N)c(C(=O)/C=C/c2ccccc2)c(=O)[nH]c1=O,-18.8,-4.4,-0.1,0.3,-7.5,46.8*
O=C(CCCN1CCOCC1)c1ccc2c(c1)OCCO2,-1.9,-4.3,5.5,2.2,0.1,7.7
CC(C)C(=O)Nc1ccc(-c2nc3ncccc3o2)cc1,-2.9,12.5,-6.7,0.6,-3.5,29.8*
Fc1cccc(NC(=S)NC2CCCCCCC2)c1,-16.9,-6.6,-6.0,14.3,4.0,27.3*
COc1ccc(-c2cc(C(=O)N3CCN(c4ccccc4)CC3)c3ccccc3n2)cc1,-15.6,1.2,-8.4,10.8,-0.2,17.7
CCOC(=O)C1CCN(S(=O)(=O)c2ccc3c(c2)CC(C)N3C(=O)C2CCC2)CC1 (stereo not drawn),-5.6,1.0,7.4,6.7,-2.6,14.2
O=C(Nc1nnc(CCN2CCCCC2)s1)c1ccc(Cl)cc1Cl,-0.8,0.5,2.7,0.6,-19.6,-5.0
CC1CCN(S(=O)(=O)c2cn(CC(=O)N3CCN(c4cccc(C(F)(F)F)c4)CC3)cn2)CC1,-7.1,3.5,-3.6,6.6,-2.8,4.0
CCOCC(=O)Nc1cc(C(=O)Nc2cccc(C)c2C)ccc1Cl,-2.5,-5.8,0.3,0.2,2.2,0.8
NC(=O)c1ccsc1NC(=O)COC(=O)Cc1cccc2ccccc12,-21.0,61.1*,-14.3,22.2,7.9,54.8*
SMILES,M5 PAM,CHRM4 antagonist,CHRM4 PAM,CHRM4 agonist,M5 ag,CHRM5 antagonist
O=C(O)C1C2CCC(O2)C1C(=O)Nc1ccc(F)cc1 (stereo not drawn),-13.5,0.1,8.5,2.9,-3.7,35.5*
C[C@H](NC(=O)c1ncn2c1c(=O)[nH]c1ccc(Br)cc12)c1ccccc1,1.0,-5.5,-1.3,1.2,0.3,-4.5
Cc1ccc(NC(=O)c2cc(N3C(=O)C=CC3=O)ccc2N2CCOCC2)cc1,20.6*,12.4,-2.0,2.1,2.2,6.6
COC(c1ccccc1)c1nnc(CCC(=O)N2CCCCCCC2)o1 (stereo not drawn),1.7,-17.6,18.1*,3.1,0.2,4.7
CC1CCCCN1CCCNC(=O)C1CCN(c2nc3ccccc3o2)CC1 (stereo not drawn),3.0,54.7*,-15.9,1.0,-5.2,0.0
CCOC(=O)N1CCN(C(=O)CCNS(=O)(=O)c2ccc(C)c(C)c2)CC1,-3.0,-27.1,4.0,0.5,-3.6,4.0
O=C(O)c1ccc2c(c1)[C@@H]1C=CC[C@@H]1[C@H](c1ccccn1)N2,0.9,-4.3,9.8,0.9,1.7,0.1
CS(=O)(=O)c1ccc(C(=O)NCc2ccccc2F)cc1,-3.0,-0.1,6.6,1.7,1.7,10.5
CCOC(=O)C1CCCN(CC(=O)c2ccc(F)cc2)C1 (stereo not drawn),-21.6,1.7,-11.9,15.1,26.8*,18.3
OC(C#Cc1ccccc1)(c1ccccc1)c1ccccc1,-1.8,7.9,-6.2,-1.0,-1.5,11.7
N#CCC(=O)N1CCN(C(c2ccccc2)c2ccccc2)CC1,-7.5,5.1,-7.7,-0.6,-16.2,11.6
CCN(CC)CCCn1c(C)cc2c(c1=O)C(c1cc(OC)c(OC)cc1OC)C(C#N)=C(N)O2 (stereo not drawn),-3.1,30.2*,-12.9,0.8,-5.8,-0.2
CC(=O)NS(=O)(=O)c1ccc(NC(=O)CSc2ccc(C)cc2)cc1,3.3,-11.5,18.8*,1.8,-0.5,-7.5
CC[n+]1ccc(C)c2cc(SC(F)(F)F)ccc21,-0.5,-6.2,0.8,0.5,2.1,-12.2
O=C(Nc1cccc(Br)c1)c1ccc2c(c1)SC1=NS(=O)(=O)CCN12,4.8,-5.0,22.6*,0.7,0.6,-0.1
O=C(CCn1ccc2cc(S(=O)(=O)N3CCCC3)ccc21)NCCc1ccccc1,26.1*,5.8,-1.8,4.9,0.8,28.6*
COc1ccccc1NC(=O)C1=C(C)NC(=O)NC1c1ccc(C)cc1 (stereo not drawn),-6.4,32.1*,-12.6,-0.4,-2.9,0.5
O=C(OCCC12CC3CC(CC(C3)C1)C2)c1ccc(NCc2cc(O)ccc2O)cc1,26.8*,5.7,11.6,1.9,21.1,-1.8
